In ChEMBL document CHEMBL1142492 (J Med Chem, 2008):

Columns and labels:
Rattus norvegicus = species: Rattus norvegicus; details: 3 uM
[1] = biological target: Cytoplasmic tyrosine-protein kinase BMX (Homo sapiens) (UniProt P51813); assay: Inhibition of BMX at 3 uM
[2] = biological target: Ephrin type-B receptor 2 (Homo sapiens) (UniProt P29323); assay: Inhibition of EPHB2 at 3 uM
Method in brief: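 Single-concentration kinase panel scoring: each value is the percentage of enzyme activity remaining relative to a DMSO-only control. An activity statistically indistinct from DMSO control was scored "no hit".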

[3] = biological target: Uncharacterized serine/threonine-protein kinase SBK3 (Homo sapiens) (UniProt P0C264); assay: Inhibition of SgK110 at 3 uM
Chain of Uncharacterized serine/threonine-protein kinase SBK3 (Homo sapiens) (P0C264 whole entry): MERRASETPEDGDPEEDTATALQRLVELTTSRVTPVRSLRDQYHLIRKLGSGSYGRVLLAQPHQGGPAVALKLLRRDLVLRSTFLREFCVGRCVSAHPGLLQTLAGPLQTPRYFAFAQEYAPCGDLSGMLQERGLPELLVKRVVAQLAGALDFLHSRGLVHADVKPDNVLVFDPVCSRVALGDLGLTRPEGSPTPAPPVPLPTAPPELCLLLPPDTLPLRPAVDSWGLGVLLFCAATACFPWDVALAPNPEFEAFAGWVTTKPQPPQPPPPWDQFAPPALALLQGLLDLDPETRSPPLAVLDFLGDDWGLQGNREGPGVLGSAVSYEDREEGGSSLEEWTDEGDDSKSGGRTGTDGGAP

[4] = biological target: Alpha-2A adrenergic receptor (Homo sapiens) (UniProt P08913); assay: Inhibition of human adrenergic alpha2A receptor at 3 uM
Chain of Alpha-2A adrenergic receptor (Homo sapiens) (P08913 whole entry): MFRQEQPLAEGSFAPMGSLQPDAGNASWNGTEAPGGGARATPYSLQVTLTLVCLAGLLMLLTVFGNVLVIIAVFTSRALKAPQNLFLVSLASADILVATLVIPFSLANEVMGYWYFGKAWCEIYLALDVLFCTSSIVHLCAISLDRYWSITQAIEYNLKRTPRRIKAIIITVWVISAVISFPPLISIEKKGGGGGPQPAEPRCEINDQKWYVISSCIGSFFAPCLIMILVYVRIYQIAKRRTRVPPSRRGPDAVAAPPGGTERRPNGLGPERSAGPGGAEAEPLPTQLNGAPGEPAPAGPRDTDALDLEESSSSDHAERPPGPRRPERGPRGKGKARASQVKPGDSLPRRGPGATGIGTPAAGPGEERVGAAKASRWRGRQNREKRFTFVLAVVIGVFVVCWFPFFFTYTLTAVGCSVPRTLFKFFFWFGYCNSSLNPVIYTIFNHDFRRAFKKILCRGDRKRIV

[5] = biological target: Misshapen-like kinase 1 (Homo sapiens) (UniProt Q8N4C8); assay: Inhibition of MINK at 3 uM
[6] = biological target: MAP kinase-activated protein kinase 2 (Homo sapiens) (UniProt P49137); assay: Inhibition of MAPKAPK2 at 3 uM
Chain of MAP kinase-activated protein kinase 2 (Homo sapiens) (P49137 whole entry, looked up): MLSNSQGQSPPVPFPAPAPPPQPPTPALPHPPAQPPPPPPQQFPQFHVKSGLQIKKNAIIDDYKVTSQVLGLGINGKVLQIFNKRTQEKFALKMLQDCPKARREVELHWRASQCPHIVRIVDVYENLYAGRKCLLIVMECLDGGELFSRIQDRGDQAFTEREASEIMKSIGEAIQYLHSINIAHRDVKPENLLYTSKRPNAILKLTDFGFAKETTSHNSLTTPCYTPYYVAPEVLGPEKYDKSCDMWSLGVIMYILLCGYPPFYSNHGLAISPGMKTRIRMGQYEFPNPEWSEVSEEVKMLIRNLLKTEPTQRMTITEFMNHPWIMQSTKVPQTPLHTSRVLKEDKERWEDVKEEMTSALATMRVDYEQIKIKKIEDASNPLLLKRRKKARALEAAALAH

[7] = test system: Tyrosine-protein kinase ABL1 (Homo sapiens), P00519 [M351T]; assay: Inhibition of ABL1 M351T mutant at 3 uM
[8] = biological target: Aurora kinase C (Homo sapiens) (UniProt Q9UQB9); assay: Inhibition of AURKC at 3 uM
[9] = biological target: 5-hydroxytryptamine receptor 2A (Homo sapiens) (UniProt P28223); assay: Inhibition of human 5HT2 receptor at 3 uM
Chain of 5-hydroxytryptamine receptor 2A (Homo sapiens) (P28223 whole entry): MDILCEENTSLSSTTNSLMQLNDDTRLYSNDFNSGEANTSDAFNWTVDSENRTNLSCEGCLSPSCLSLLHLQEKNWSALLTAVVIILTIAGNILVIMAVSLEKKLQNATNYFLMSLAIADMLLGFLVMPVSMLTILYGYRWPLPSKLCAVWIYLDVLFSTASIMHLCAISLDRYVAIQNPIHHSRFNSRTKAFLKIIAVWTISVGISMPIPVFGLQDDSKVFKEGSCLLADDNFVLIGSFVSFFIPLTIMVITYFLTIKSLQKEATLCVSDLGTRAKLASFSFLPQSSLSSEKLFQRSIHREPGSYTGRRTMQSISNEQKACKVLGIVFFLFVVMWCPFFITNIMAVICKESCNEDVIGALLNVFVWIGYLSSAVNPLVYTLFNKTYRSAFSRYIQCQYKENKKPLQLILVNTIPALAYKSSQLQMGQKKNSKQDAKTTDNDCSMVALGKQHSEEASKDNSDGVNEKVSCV
Method in brief: (§1)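 Counter-screen binding/enzyme panel at single 3 μM, n=2; results as percent inhibition. Species per target as listed (rat NMDA, GABAA sites; human receptors, transporters; rabbit ACE).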

[10] = biological target: Casein kinase II subunit alpha' (Homo sapiens) (UniProt P19784); assay: Inhibition of CSNK2A2 at 3 uM
[11] = biological target: Protein-tyrosine kinase 6 (Homo sapiens) (UniProt Q13882); assay: Inhibition of PTK6 at 3 uM
[12] = biological target: Epidermal growth factor receptor (Homo sapiens) (UniProt P04626+P00533+Q15303+P21860); assay: Inhibition of EGFR L747-S752del,P753S mutant at 3 uM; type: protein assay
[13] = biological target: Angiotensin-converting enzyme (Oryctolagus cuniculus) (UniProt P12822); assay: Inhibition of rabbit ACE at 3 uM
Method in brief: as §1

[14] = biological target: Wee1-like protein kinase (Homo sapiens) (UniProt P30291); assay: Inhibition of WEE1 at 3 uM
[15] = biological target: Tyrosine-protein kinase Srms (Homo sapiens) (UniProt Q9H3Y6); assay: Inhibition of SRMS at 3 uM
[16] = test system: Proto-oncogene tyrosine-protein kinase receptor Ret (Homo sapiens), P07949 [M918T]; assay: Inhibition of RET M918T mutant at 3 uM
[17] = biological target: cGMP-dependent protein kinase 2 (Homo sapiens) (UniProt Q13237); assay: Inhibition of PRKG2 at 3 uM
[18] = biological target: Serine/threonine-protein kinase NLK (Homo sapiens) (UniProt Q9UBE8); assay: Inhibition of NLK at 3 uM
[19] = biological target: Cyclin-dependent kinase 3 (Homo sapiens) (UniProt Q00526); assay: Inhibition of CDK3 at 3 uM
Chain of Cyclin-dependent kinase 3 (Homo sapiens) (Q00526 whole entry, looked up): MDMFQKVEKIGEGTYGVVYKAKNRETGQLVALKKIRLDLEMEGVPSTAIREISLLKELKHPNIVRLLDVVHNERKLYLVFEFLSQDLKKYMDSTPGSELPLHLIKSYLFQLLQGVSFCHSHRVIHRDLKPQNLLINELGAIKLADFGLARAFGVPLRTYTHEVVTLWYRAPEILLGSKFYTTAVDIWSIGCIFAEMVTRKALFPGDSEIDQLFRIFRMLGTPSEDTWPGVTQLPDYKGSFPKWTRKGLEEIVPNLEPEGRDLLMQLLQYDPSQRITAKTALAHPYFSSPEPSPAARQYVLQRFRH

[20] = biological target: Mitogen-activated protein kinase 8 (Homo sapiens) (UniProt P45983); assay: Inhibition of JNK1 at 3 uM
[21] = biological target: LIM domain kinase 1 (Homo sapiens) (UniProt P53667); assay: Inhibition of LIMK1 at 3 uM
[22] = biological target: Muscarinic acetylcholine receptor M3 (Homo sapiens) (UniProt P20309); assay: Inhibition of human muscarinic M3 receptor at 3 uM
[23] = biological target: Tyrosine-protein kinase Lyn (Homo sapiens) (UniProt P07948); assay: Inhibition of LYN at 3 uM
Chain of Tyrosine-protein kinase Lyn (Homo sapiens) (P07948 2-512 limits assumed): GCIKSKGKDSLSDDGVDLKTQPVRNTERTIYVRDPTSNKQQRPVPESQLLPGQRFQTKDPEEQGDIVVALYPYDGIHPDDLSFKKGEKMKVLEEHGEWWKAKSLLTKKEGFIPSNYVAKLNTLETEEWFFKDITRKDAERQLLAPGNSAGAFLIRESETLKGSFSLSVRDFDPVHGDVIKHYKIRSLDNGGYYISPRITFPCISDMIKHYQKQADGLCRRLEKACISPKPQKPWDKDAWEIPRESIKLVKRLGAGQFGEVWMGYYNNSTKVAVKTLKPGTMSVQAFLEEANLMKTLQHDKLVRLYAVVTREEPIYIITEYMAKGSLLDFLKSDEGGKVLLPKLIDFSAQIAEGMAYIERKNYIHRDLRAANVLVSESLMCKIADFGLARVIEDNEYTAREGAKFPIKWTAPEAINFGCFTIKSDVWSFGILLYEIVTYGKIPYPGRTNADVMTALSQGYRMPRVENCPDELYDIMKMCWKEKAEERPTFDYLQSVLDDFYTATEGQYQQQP

[24] = biological target: Mitogen-activated protein kinase kinase kinase kinase 1 (Homo sapiens) (UniProt Q92918); assay: Inhibition of MAP4K1 at 3 uM
[25] = test system: eIF-2-alpha kinase GCN2 (Homo sapiens), Q9P2K8 [S808G]; assay: Inhibition of GCN2 Kin.Dom.2,S808G mutant at 3 uM
[26] = biological target: Serine/threonine-protein kinase ULK1 (Homo sapiens) (UniProt O75385); assay: Inhibition of ULK1 at 3 uM
Chain of Serine/threonine-protein kinase ULK1 (Homo sapiens) (O75385 whole entry, canonical isoform): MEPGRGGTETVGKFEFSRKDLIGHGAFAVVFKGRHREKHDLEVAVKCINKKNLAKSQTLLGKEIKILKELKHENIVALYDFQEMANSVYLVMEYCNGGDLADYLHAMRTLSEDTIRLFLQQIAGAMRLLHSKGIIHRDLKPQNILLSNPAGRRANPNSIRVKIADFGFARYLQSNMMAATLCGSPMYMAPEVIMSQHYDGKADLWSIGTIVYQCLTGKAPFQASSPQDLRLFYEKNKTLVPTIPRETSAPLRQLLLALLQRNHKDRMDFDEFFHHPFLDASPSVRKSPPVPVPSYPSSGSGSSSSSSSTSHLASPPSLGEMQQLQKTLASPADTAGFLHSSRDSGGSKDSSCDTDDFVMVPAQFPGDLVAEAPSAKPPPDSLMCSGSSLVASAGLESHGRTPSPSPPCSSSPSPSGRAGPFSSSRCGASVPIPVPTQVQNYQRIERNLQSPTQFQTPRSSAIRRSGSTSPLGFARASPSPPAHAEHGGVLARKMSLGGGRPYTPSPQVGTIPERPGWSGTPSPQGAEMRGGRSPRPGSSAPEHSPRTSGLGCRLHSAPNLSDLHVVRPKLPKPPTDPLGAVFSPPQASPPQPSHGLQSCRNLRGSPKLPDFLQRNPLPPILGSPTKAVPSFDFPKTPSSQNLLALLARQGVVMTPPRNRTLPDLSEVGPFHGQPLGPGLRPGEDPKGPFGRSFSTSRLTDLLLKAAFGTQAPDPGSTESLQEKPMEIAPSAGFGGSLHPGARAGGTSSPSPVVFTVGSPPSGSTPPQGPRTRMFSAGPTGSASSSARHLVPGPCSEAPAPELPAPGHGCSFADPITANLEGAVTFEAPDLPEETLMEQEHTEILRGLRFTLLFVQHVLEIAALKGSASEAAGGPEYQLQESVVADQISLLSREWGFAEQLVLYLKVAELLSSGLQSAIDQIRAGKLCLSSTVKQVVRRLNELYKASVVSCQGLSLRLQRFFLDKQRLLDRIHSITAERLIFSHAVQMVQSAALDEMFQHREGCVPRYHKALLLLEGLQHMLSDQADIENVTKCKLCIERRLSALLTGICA

[27] = test system: Phosphatidylinositol 4,5-bisphosphate 3-kinase catalytic subunit alpha isoform (Homo sapiens), P42336 [E545K]; assay: Inhibition of PIK3CA E545K mutant at 3 uM
Chain of Phosphatidylinositol 4,5-bisphosphate 3-kinase catalytic subunit alpha isoform (Homo sapiens), P42336 [E545K] (P42336 whole entry E545K, canonical isoform): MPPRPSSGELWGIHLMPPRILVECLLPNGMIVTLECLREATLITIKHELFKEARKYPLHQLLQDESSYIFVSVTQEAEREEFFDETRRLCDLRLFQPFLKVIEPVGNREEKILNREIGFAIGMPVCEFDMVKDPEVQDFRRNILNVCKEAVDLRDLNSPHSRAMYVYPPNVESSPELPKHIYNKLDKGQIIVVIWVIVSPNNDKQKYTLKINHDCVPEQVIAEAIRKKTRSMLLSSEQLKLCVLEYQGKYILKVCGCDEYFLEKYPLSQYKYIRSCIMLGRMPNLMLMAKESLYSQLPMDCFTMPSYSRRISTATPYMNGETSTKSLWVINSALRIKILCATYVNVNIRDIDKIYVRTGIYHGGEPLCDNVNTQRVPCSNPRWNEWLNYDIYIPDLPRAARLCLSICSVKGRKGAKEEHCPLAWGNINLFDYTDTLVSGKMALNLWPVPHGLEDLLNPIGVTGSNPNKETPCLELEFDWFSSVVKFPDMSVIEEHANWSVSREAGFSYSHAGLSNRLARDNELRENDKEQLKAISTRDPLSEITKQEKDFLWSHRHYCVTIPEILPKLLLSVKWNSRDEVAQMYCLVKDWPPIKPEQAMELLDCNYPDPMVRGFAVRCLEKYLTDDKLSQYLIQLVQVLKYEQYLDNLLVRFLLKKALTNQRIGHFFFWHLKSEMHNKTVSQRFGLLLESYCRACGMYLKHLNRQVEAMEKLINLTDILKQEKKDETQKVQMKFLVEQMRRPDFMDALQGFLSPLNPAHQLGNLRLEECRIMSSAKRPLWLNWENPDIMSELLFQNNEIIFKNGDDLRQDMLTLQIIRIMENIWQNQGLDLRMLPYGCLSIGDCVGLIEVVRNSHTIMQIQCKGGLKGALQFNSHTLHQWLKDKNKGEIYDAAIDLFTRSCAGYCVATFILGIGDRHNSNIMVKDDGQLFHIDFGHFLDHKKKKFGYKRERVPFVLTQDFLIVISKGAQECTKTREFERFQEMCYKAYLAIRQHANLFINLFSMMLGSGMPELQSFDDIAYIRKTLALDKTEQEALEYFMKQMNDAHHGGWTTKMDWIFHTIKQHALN

[28] = biological target: Rho-associated protein kinase 2 (Homo sapiens, UniProt O75116); assay: Inhibition of ROCK2
[29] = biological target: Myosin light chain kinase 2, skeletal/cardiac muscle (Homo sapiens) (UniProt Q9H1R3); assay: Inhibition of MYLK2 at 3 uM
[30] = biological target: Macrophage colony-stimulating factor 1 receptor (Homo sapiens) (UniProt P07333); assay: Inhibition of CSF1R at 3 uM
[31] = biological target: Activin receptor type-2B (Homo sapiens) (UniProt Q13705); assay: Inhibition of ACVR2B at 3 uM
[32] = biological target: Serine/threonine-protein kinase Nek7 (Homo sapiens) (UniProt Q8TDX7); assay: Inhibition of NEK7 at 3 uM
[33] = biological target: Cyclin-dependent kinase 18 (Homo sapiens) (UniProt Q07002); assay: Inhibition of PCTK3 at 3 uM
[34] = biological target: SRSF protein kinase 3 (Homo sapiens) (UniProt Q9UPE1); assay: Inhibition of SRPK3 at 3 uM
[35] = biological target: Vascular endothelial growth factor receptor 2 (Homo sapiens) (UniProt P35968); assay: Inhibition of VEGFR2 at 3 uM
[36] = test system: Serine/threonine-protein kinase B-raf (Homo sapiens), P15056 [V600E]; assay: Inhibition of BRAF V600E mutant at 3 uM
[37] = biological target: Calcium/calmodulin-dependent protein kinase type II subunit alpha (Homo sapiens) (UniProt Q9UQM7); assay: Inhibition of CAMK2A at 3 uM
[38] = biological target: RAF proto-oncogene serine/threonine-protein kinase (Homo sapiens) (UniProt P04049); assay: Inhibition of RAF1 at 3 uM
[39] = biological target: Mast/stem cell growth factor receptor Kit (Homo sapiens) (UniProt P10721); assay: Inhibition of KIT at 3 uM
[40] = biological target: Serine/threonine-protein kinase DCLK2 (Homo sapiens) (UniProt Q8N568); assay: Inhibition of DCAMKL2 at 3 uM
[41] = biological target: Serine/threonine-protein kinase MRCK beta (Homo sapiens) (UniProt Q9Y5S2); assay: Inhibition of MRCKB at 3 uM
[42] = biological target: Mitogen-activated protein kinase 13 (Homo sapiens) (UniProt O15264); assay: Inhibition of p38-delta at 3 uM
Chain of Mitogen-activated protein kinase 13 (Homo sapiens) (O15264 whole entry): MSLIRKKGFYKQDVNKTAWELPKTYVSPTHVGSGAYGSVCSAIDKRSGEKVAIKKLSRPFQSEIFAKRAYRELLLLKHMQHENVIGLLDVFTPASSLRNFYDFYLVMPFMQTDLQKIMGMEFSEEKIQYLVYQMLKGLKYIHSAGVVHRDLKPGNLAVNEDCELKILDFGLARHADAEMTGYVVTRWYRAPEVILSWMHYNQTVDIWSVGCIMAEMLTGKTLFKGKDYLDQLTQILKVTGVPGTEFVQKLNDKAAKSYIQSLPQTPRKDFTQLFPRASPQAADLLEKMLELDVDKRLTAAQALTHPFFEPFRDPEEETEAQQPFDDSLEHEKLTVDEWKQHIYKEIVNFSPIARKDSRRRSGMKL

[43] = biological target: Myosin light chain kinase, smooth muscle (Homo sapiens) (UniProt Q15746); assay: Inhibition of MYLK at 3 uM
[44] = biological target: Muscarinic acetylcholine receptor M1 (Homo sapiens) (UniProt P11229); assay: Inhibition of human muscarinic M1 receptor at 3 uM
Method in brief: as §1

## CN(C)CCOc1cc(-c2cn[nH]c2)ccc1NC(=O)C1COc2ccccc2O1 (stereo not given) [SR-3677]
Rattus norvegicus
  inhibition: -4%
[1]
  inhibition: < 10%
[2]
  inhibition: < 10%
[3]
  inhibition: < 10%
[4]
  inhibition: 76%
[5]
  inhibition: < 10%
[6]
  inhibition: < 10%
[7]
  inhibition: < 10%
[8]
  inhibition: < 10%
[9]
  inhibition: 2%
[10]
  inhibition: < 10%
[11]
  inhibition: < 10%
[12]
  inhibition: < 10%
[13]
  inhibition: 1%
[14]
  inhibition: < 10%
[15]
  inhibition: < 10%
[16]
  inhibition: < 10%
[17]
  inhibition: < 10%
[18]
  inhibition: < 10%
[19]
  inhibition: < 10%
[20]
  inhibition: < 10%
[21]
  inhibition: < 10%
[22]
  inhibition: 3%
[23]
  inhibition: < 10%
[24]
  inhibition: < 10%
[25]
  inhibition: < 10%
[26]
  inhibition: < 10%
[27]
  inhibition: < 10%
[28]
  IC50: 3.2 nM
[29]
  inhibition: < 10%
[30]
  inhibition: < 10%
[31]
  inhibition: < 10%
[32]
  inhibition: < 10%
[33]
  inhibition: < 10%
[34]
  inhibition: < 10%
[35]
  inhibition: < 10%
[36]
  inhibition: < 10%
[37]
  inhibition: < 10%
[38]
  inhibition: < 10%
[39]
  inhibition: < 10%
[40]
  inhibition: < 10%
[41]
  inhibition: < 10%
[42]
  inhibition: < 10%
[43]
  inhibition: < 10%
[44]
  inhibition: 6%
